The list is not random: actives were taken first. Their share in the collection is about 2.1%.
Scp1 inh – Scp-1 phosphatase inhibitors, primary screen, biochemical, colorimetric, uHTS | Carboxy-terminal domain RNA polymerase II polypeptide A small phosphatase 1 (Homo … | Recombinant Scp1, phosphopeptide, malachite green phosphate absorbance | inhibition, % at 20 µM | actives 0.88% (n = 340,000);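 active = inhibition above about 50% at 20 µM, limit read from the data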;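 also: plate controls were DMSO wells with enzyme for no effect and wells lacking enzyme for full effect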
Target sequence (Q9GZU7 76-261 limits assumed): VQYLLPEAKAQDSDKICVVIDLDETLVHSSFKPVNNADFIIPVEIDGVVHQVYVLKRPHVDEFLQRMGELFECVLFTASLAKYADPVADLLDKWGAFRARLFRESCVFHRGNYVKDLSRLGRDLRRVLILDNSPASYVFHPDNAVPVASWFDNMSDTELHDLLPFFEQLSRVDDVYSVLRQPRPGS
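Material: truncated SCP-1 phosphatase (76-261aa) / Buffer or medium: 50 mM Tris acetate pH 5.5, 0.005% Tween-20, 10 mM MgCl2 / Compound dosing: one concentration, 20 µM, with 1.0% DMSO / Incubation: 45 min room-temperature reaction, 5 min colour, 30 min stabiliser / Detection: colorimetric free-phosphate detection, absorbance 630 nm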
GRK2 aptamer HTS – compounds blocking aptamer binding on GRK2 – biochemical, human GRK2, bead flow cytometry, HTS, primary screen; FAM-aptamer displacement from GRK2; inhibition of aptamer binding, % at 10 µM; actives 0.59% (n = 330,000); AID 488847, 2010;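 active = inhibition of aptamer binding above 40%, roughly 3 SD of noise, on plates passing a quality check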;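 also: median bead fluorescence of bound FAM aptamer so fluorescent compounds give negative values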
STEP block – STEP phosphatase inhibitors, primary screen, biochemical, fluorescence intensity, uHTS; Tyrosine-protein phosphatase non-receptor type 5 (Homo sapiens), P54829; recombinant STEP, OMFP fluorogenic substrate; inhibition, % at 20 µM; actives 0.25% (n = 360,000);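 active = inhibition at 20 µM, scaled per plate between control wells, above about 37%, limit read from the data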;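 also: 0% = DMSO with enzyme and substrate and 100% = substrate only without enzyme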
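Assay system: isolated STEP enzyme. Buffer or medium: pH 6.0 Bis-Tris with DTT and Tween 20. Also added: fluorogenic phosphatase substrate OMFP at 25 µM final. Dosing: 20 µM, 1% DMSO. Timing: 20 min reaction, room temperature, in the dark. Measured by: fluorescence intensity, excitation 480 nm, emission 540 nm. Evaluation: normalized % inhibition.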
LMPTP inh – LMPTP phosphatase inhibitors, primary screen, biochemical, fluorescence intensity, uHTS; recombinant LMPTP-A, OMFP fluorogenic substrate; inhibition, % at 20 µM; actives 0.22% (n = 360,000);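 active = compounds that cut the enzyme signal by at least half of the control window in the single-dose screen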;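 also: plate controls were DMSO wells with enzyme plus substrate for no effect and substrate without enzyme for full effect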
Target sequence (P24666 whole entry, looked up): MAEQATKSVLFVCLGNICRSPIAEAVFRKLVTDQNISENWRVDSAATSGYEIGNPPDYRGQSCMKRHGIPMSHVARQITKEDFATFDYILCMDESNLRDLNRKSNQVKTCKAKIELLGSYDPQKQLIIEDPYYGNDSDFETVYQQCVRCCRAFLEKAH
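Test system – LMPTP-A phosphatase enzyme · Quantity – 0.625 nM LMPTP-A final · Reagent – OMFP substrate, 400 µM final · Dosing – one test concentration per compound, 20 µM, with 3% DMSO overall · Timing – 50 min enzyme reaction at room temperature, protected from light · Detection – fluorescence intensity · Controls – substrate-only low control, DMSO enzyme-plus-substrate high control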
DNMT1 inh – human DNMT1 methyltransferase inhibitors, primary screen, biochemical, molecular beacon, fluorescence, HinP1I cleavage, uHTS | DNA (cytosine-5)-methyltransferase 1 (Homo sapiens), P26358 | actives 0.83% (n = 360,000) | inhibition (reported as % activation of signal), % at 10 µM | AID 588458, 2011; in the data active = inhibition above about 50%
SUMO1-SIM PPI – modulators of SUMO1 protein-protein interactions, primary screen, biochemical, uHTS. inhibition, % at 20 µM. SUMO1 binding to a labelled peptide, TR-FRET, 1 h. actives 0.33% (n = 360,000). Small ubiquitin-related modifier 1 (Homo sapiens), P63165. AID 602429, 2012; in the data active = inhibition above about 37%
Target sequence (P63165 whole entry, looked up): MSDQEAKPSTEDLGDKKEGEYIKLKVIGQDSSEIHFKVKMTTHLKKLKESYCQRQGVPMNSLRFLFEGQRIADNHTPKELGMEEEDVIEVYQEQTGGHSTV
GRK2 inh confirm – GRK2 aptamer-displacing inhibitors, retest, confirmation, biochemical, cherry pick 1, bead flow cytometry; bead-bound GRK2, FAM-aptamer displacement; shares compounds with GRK2 aptamer HTS; AID 504451, 2011; aptamer displacement, % at 10 µM; actives 4% (n = 2,000);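 active = aptamer displacement above 40%, near three times the noise of non-fluorescent compounds, on plates passing quality checks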;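 also: negative values mostly reflect intrinsic compound fluorescence rather than true enhancement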
FAM quench CP1 – aptamer fluorescence quenching in GRK2 counter-screen. shares compounds with GRK2 aptamer HTS. Carboxyfluorescein RNA aptamer on beads, flow cytometry quenching; active compounds read low. fluorescence response (% of DMSO), % at 10 µM. 2,000 tested, under 10 active. AID 504580;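 active = compounds that quench the bead-bound fluorescent RNA probe, cutting fluorescence to under half of the solvent control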;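 also: counterscreen run without GRK2 so only probe quenching by compound is measured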
* hit, by the source's call; x = no result shown.

SMILES	Scp1 inh	GRK2 aptamer HTS	STEP block	LMPTP inh	DNMT1 inh	SUMO1-SIM PPI	GRK2 inh confirm	FAM quench CP1
CC(C)CN(C(=O)CCNC(=O)c1ccc(Cl)cc1)C1CCS(=O)(=O)C1 (centres undefined)	-9.6	7.0	-3.4	-0.4	-0.3	4.6	x	x
O=C(CSc1nc2[nH]ncc2c(=O)[nH]1)Nc1ccc(OC(F)(F)F)cc1	1.0	65.0*	-1.8	-0.1	4.7	-1.6	-1.6	101.8
OCCN(Cc1ccccc1)CC1CC2C=CC1C2 (centres undefined)	-3.9	46.0*	-1.3	-1.8	-1.2	-0.5	-2.9	94.7
O=c1c2c3c(sc2n(CCN2CCCC2)c(=O)n1Cc1ccco1)CCCCC3	13.3	0.0	4.1	2.0	3.3	4.5	x	x
CCn1cnc2cc(NCc3ccc(Br)cc3)ccc21	-10.6	44.0*	x	x	x	x	1.5	104.8
CCOc1ccc2nc(NC3=NC(c4ccc(OC)cc4)CC(=O)N3)nc(C)c2c1 (centres undefined)	10.8	38.0	86.0*	57.3*	-8.1	6.0	-25.2	106.8
CC1(C(=O)NNC(=O)c2cccc([N+](=O)[O-])c2)CC1(Br)Br (centres undefined)	-1.1	40.0	0.3	-2.4	-1.2	-23.8	-4.0	101.5
C=CCN(CC=C)C(=O)c1ccc2nc(Cc3ccc(OC)c(OC)c3)oc2c1	0.3	41.0*	0.2	1.1	-2.0	-3.7	2.3	99.6
N=C1C(c2nc3ccccc3s2)=C(O)CN1NC(=O)c1ccccc1[N+](=O)[O-]	16.4	0.0	2.5	6.8	11.7	0.7	x	x
CC(=O)N/N=C(\C)c1ccc2c(c1)OCCO2	-9.6	72.0*	-2.6	-0.7	1.4	-6.3	-4.0	96.2
O=C(NCc1ccccc1)c1cccc(NC(=O)C2CCCC2)c1	-4.2	x	-2.7	-0.5	2.8	7.9	2.2	102.2
CN(C)S(=O)(=O)c1ccc(Cl)c(C(=O)Nc2ccc(S(=O)(=O)N3CCOCC3)cc2)c1	-5.3	1.0	-0.5	0.0	-4.0	5.6	x	x
CNC(=O)NC(=O)COC(=O)c1n[nH]c2ccccc12	-0.7	45.0*	0.9	0.3	1.0	-2.3	-0.3	98.2
Oc1nc(Nc2ccccc2)sc1/C=C1\C=Nc2ccccc21	0.2	45.0*	-0.7	2.5	-19.0	-7.7	-0.9	98.0
C=CCn1c(N)cc(=O)nc1SCC(=O)N1CCN(c2ccc(F)cc2)CC1	-5.5	56.0*	-1.2	-0.3	2.3	-0.9	-4.5	104.3
O=C(CCn1c(=S)oc2ccccc21)Nc1cccc(F)c1	-6.5	3.0	-0.4	2.1	30.9	-1.2	x	x
CCC1CCCCN1Cc1nc2c(c(=O)n(C)c(=O)n2C)n1CCCc1ccccc1 (centres undefined)	-9.2	2.0	-2.8	1.2	-2.4	2.9	-1.5	103.7
O=C(COC(=O)c1cc(=O)[nH]c2ccccc12)NCc1cccs1	2.5	2.0	1.2	-0.6	-0.6	-11.9	x	x
COc1ccc(N(CC(=O)NCCSCc2ccco2)S(=O)(=O)c2ccc(C)cc2)cc1	-10.9	0.0	-2.7	0.9	-1.9	5.2	x	x
CCCn1c(/C=C/c2ccccc2)nc2ccccc21	-6.1	0.0	-2.5	15.3	0.8	-11.7	x	x

Assay outcomes from PubChem BioAssay.
